How the values were obtained:
[1] = system: Canis familiaris; experiment: Conduction time from Q wave to T wave of lead II electrocardiogram corrected for heart rate was tested in dogs at a dose of 0.3 mg/kg through intravenous administration. (baseline value- 352+/-7); type: functional, Canis lupus familiaris
[2] = system: Canis familiaris; experiment: Conduction time from Q wave to T wave of lead II electrocardiogram corrected for heart rate was tested in dogs at a dose of 1.0 mg/kg through intravenous administration. (baseline value- 352+/-7); type: functional, Canis lupus familiaris
[3] = system: Canis familiaris; experiment: Conduction time from Q wave to T wave of lead II electrocardiogram corrected for heart rate was tested in dogs at a dose of 3.0 mg/kg through intravenous administration. (baseline value- 352+/-7); type: functional, Canis lupus familiaris
[4] = system: Canis familiaris; experiment: Conduction time from the His bundle to the onset of ventricular depolarizations was tested in dogs at a dose of 0.1 mg/kg through intravenous administration. (baseline value- 17+/-1 ); type: functional, Canis lupus familiaris, Cardiac ventricle
[5] = system: Canis familiaris; experiment: Conduction time from the His bundle to the onset of ventricular depolarizations was tested in dogs at a dose of 0.3 mg/kg through intravenous administration. (baseline value- 17+/-1 ); type: functional, Canis lupus familiaris, Cardiac ventricle
[6] = system: Canis familiaris; experiment: Conduction time from the His bundle to the onset of ventricular depolarizations was tested in dogs at a dose of 1.0 mg/kg through intravenous administration. (baseline value- 17+/-1 ); type: functional, Canis lupus familiaris, Cardiac ventricle
[7] = system: Canis familiaris; experiment: Conduction time from the His bundle to the onset of ventricular depolarizations was tested in dogs at a dose of 3.0 mg/kg through intravenous administration. (baseline value- 17+/-1 ); type: functional, Canis lupus familiaris, Cardiac ventricle
[8] = system: Canis familiaris; experiment: Conduction time from the atrium to His bundle was tested in dogs at a dose of 0.1 mg/kg through intravenous administration. (baseline value- 73+/-3 ); type: functional, Canis lupus familiaris
[9] = system: Canis familiaris; experiment: Conduction time from the atrium to His bundle was tested in dogs at a dose of 0.3 mg/kg through intravenous administration. (baseline value- 73+/-3 ); type: functional, Canis lupus familiaris
[10] = system: Canis familiaris; experiment: Conduction time from the atrium to His bundle was tested in dogs at a dose of 1.0 mg/kg through intravenous administration. (baseline value- 73+/-3 ); type: functional, Canis lupus familiaris
[11] = system: Canis familiaris; experiment: Conduction time from the atrium to His bundle was tested in dogs at a dose of 3.0 mg/kg through intravenous administration. (baseline value 73+/-3 ); type: functional, Canis lupus familiaris
[12] = system: Canis familiaris; experiment: Conduction time for ventricular refractory period of the first premature stimulus was tested in dogs at a dose of 0.1 mg/kg through intravenous administration. (baseline value- 137+/-4); type: functional, Canis lupus familiaris, Cardiac ventricle
[13] = system: Canis familiaris; experiment: Conduction time for ventricular refractory period of the first premature stimulus was tested in dogs at a dose of 0.3 mg/kg through intravenous administration. (baseline value- 137+/-4); type: functional, Canis lupus familiaris, Cardiac ventricle
[14] = system: Canis familiaris; experiment: Conduction time for ventricular refractory period of the first premature stimulus was tested in dogs at a dose of 1.0 mg/kg through intravenous administration. (baseline value- 137+/-4); type: functional, Canis lupus familiaris, Cardiac ventricle
[15] = system: Canis familiaris; experiment: Conduction time for ventricular refractory period of the first premature stimulus was tested in dogs at a dose of 3.0 mg/kg through intravenous administration. (baseline value- 137+/-4); type: functional, Canis lupus familiaris, Cardiac ventricle
[16] = system: Canis familiaris; experiment: Conduction time for ventricular refractory period of the second premature stimulus was tested in dogs at a dose of 0.1 mg/kg through intravenous administration. (baseline value- 123+/-4); type: functional, Canis lupus familiaris, Cardiac ventricle
[17] = system: Canis familiaris; experiment: Conduction time for ventricular refractory period of the second premature stimulus was tested in dogs at a dose of 0.3 mg/kg through intravenous administration. (baseline value- 123+/-4); type: functional, Canis lupus familiaris, Cardiac ventricle
[18] = system: Canis familiaris; experiment: Conduction time for ventricular refractory period of the second premature stimulus was tested in dogs at a dose of 1.0 mg/kg through intravenous administration. (baseline value- 123+/-4); type: functional, Canis lupus familiaris, Cardiac ventricle
[19] = system: Canis familiaris; experiment: Conduction time for ventricular refractory period of the second premature stimulus was tested in dogs at a dose of 3.0 mg/kg through intravenous administration. (baseline value- 123+/-4); type: functional, Canis lupus familiaris, Cardiac ventricle
[20] = system: Canis familiaris; experiment: Conduction time from Q wave to T wave of lead II electrocardiogram corrected for heart rate was tested in dogs at a dose of 0.1 mg/kg through intravenous administration. (baseline value- 352+/-7); type: functional, Canis lupus familiaris
[21] = organism: Oryctolagus cuniculus; experiment: Tested for effective refractory period measured at a pacing rate of 1 Hz in vitro with rabbit heart tissue preparations.; type: functional
In short: (§1)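 Isolated rabbit heart tissues, all from one heart, each its own baseline; 2 h equilibration, perfusate changed every 15 min, basal stimulation 2 Hz between measurements. Exposed to 10^-7, 10^-6 and 10^-5 M drug, 15 min each; values reported at 10^-5 M as percent change from baseline. Drug solutions prepared daily in glass-distilled water. Force and rate recorded on polygraph.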

[22] = organism: Oryctolagus cuniculus; experiment: Tested for effective refractory period measured at a pacing rate of 3 Hz in vitro with rabbit heart tissue preparations.; type: functional; set-up: unit: %; in short: as §1
[23] = organism: Oryctolagus cuniculus; experiment: Tested for conduction time measured at a pacing rate of 3 Hz in vitro with rabbit heart tissue preparations.; type: functional; in short: as §1
[24] = organism: Oryctolagus cuniculus; experiment: Tested for force of contraction measured in mg at a pacing rate of 2 Hz in vitro with rabbit heart tissue preparations.; type: functional; in short: as §1
[25] = organism: Oryctolagus cuniculus; experiment: Tested for conduction time measured at a pacing rate of 1 Hz in vitro with rabbit heart tissue preparations.; type: functional; in short: as §1
[26] = organism: Oryctolagus cuniculus; experiment: Tested for rate automaticity measured in beats per minute from unpaced right atria of rabbit heart.; type: functional; in short: as §1
[27] = system: Canis familiaris; experiment: Compound was tested in vivo in dogs at a dose of 1.0 mg/kg through intravenous route and number of dogs in which ventricular fibrillation was induced was recorded.(Base line value-1)
[28] = system: Canis familiaris; experiment: Compound was tested in vivo in dogs at a dose of 3.0 mg/kg through intravenous route and number of dogs in which ventricular fibrillation was induced was recorded.(Base line value-1)
[29] = system: Canis familiaris; experiment: Compound was tested in vivo in dogs at a dose of 0.3 mg/kg through intravenous route and number of dogs in which ventricular fibrillation was induced was recorded.(Base line value-1)
[30] = system: Canis familiaris; experiment: Compound was tested in vivo in dogs at a dose of 0.1 mg/kg through intravenous route and number of dogs in which ventricular fibrillation was induced was recorded.(Base line value-1)
[31] = system: Canis familiaris; experiment: Compound was tested in vivo in dogs at a dose of 0.1 mg/kg through intravenous route and number of dogs in which ventricular arrhythmias were not indicible was recorded.(Base line value-2)
[32] = system: Canis familiaris; experiment: Compound was tested in vivo in dogs at a dose of 1.0 mg/kg through intravenous route and number of dogs in which ventricular arrhythmias were not indicible was recorded.(Base line value-2)
[33] = system: Canis familiaris; experiment: Compound was tested in vivo in dogs at a dose of 3.0 mg/kg through intravenous route and number of dogs in which ventricular arrhythmias were not indicible was recorded.(Base line value-2)
[34] = system: Canis familiaris; experiment: Compound was tested in vivo in dogs at a dose of 0.3 mg/kg through intravenous route and number of dogs in which ventricular arrhythmias were not indicible was recorded.(Base line value-2)
[35] = system: Canis familiaris; experiment: Compound was tested in vivo in dogs at a dose of 1.0 mg/kg through intravenous route and number of dogs in which sustained ventricular arrhythmias were induced was recorded.(Base line value-1)
[36] = system: Canis familiaris; experiment: Compound was tested in vivo in dogs at a dose of 0.1 mg/kg through intravenous route and number of dogs in which sustained ventricular arrhythmias were induced was recorded.(Base line value-1)
[37] = system: Canis familiaris; experiment: Compound was tested in vivo in dogs at a dose of 3.0 mg/kg through intravenous route and number of dogs in which sustained ventricular arrhythmias were induced was recorded.(Base line value-1)
[38] = system: Canis familiaris; experiment: Compound was tested in vivo in dogs at a dose of 0.3 mg/kg through intravenous route and number of dogs in which sustained ventricular arrhythmias were induced was recorded.(Base line value-1)
[39] = system: Canis familiaris; experiment: Compound was tested in vivo in dogs at a dose of 0.1 mg/kg through intravenous route and number of dogs in which nonsustained ventricular arrhythmias were induced was recorded.(Base line value-2)
[40] = system: Canis familiaris; experiment: Compound was tested in vivo in dogs at a dose of 3.0 mg/kg through intravenous route and number of dogs in which nonsustained ventricular arrhythmias were induced was recorded.(Base line value-2)
[41] = system: Canis familiaris; experiment: Compound was tested in vivo in dogs at a dose of 0.3 mg/kg through intravenous route and number of dogs in which nonsustained ventricular arrhythmias were induced was recorded.(Base line value-2)
[42] = system: Canis familiaris; experiment: Compound was tested in vivo in dogs at a dose of 1.0 mg/kg through intravenous route and number of dogs in which nonsustained ventricular arrhythmias were induced was recorded.(Base line value-2)

CCCCN(CCCC)CCCC(O)c1ccc(NS(C)(=O)=O)cc1 (configuration not stated)
Time [1]: 358 ms | Time [2]: 361 ms | Time [3]: 367 ms | Time [4]: 13 ms | Time [5]: 15 ms | Time [6]: 15 ms | Time [7]: 13 ms | Time [8]: 71 ms | Time [9]: 66 ms | Time [10]: 64 ms | Time [11]: 64 ms | Time [12]: 145 ms | Time [13]: 147 ms | Time [14]: 145 ms | Time [15]: 145 ms | Time [16]: 128 ms | Time [17]: 127 ms | Time [18]: 120 ms | Time [19]: 115 ms | Time [20]: 370 ms | ERP1 [21]: 9.5 | ERP3 [22]: 10.4 | CT3 [23]: 5.2 | FOC [24]: 0 | CT1 [25]: -8.5 | Rate [26]: -20.3 | number of animals [27]: 1 animals | number of animals [28]: 0 animals | number of animals [29]: 0 animals | number of animals [30]: 0 animals | number of animals [31]: 1 animals | number of animals [32]: 2 animals | number of animals [33]: 0 animals | number of animals [34]: 2 animals | number of animals [35]: 0 animals | number of animals [36]: 1 animals | number of animals [37]: 2 animals | number of animals [38]: 0 animals | number of animals [39]: 2 animals | number of animals [40]: 1 animals | number of animals [41]: 4 animals | number of animals [42]: 3 animals

Reference: ChEMBL document CHEMBL1125736, “N-[(omega-amino-1-hydroxyalkyl)phenyl]methanesulfonamide derivatives with class III antiarrhythmic activity” (1991)
